Laboratory results taken from PMC7983942 (Clinical Pharmacology and Therapeutics, 2020).
Substitutions are numbered along the chain they refer to.

Legend:
Assay type in all cases: in vitro ADME
[1] = molecular target: T1, OATP1B1*1A (Homo sapiens, UniProt Q9Y6L6); assay: Uptake into transporter-transfected vs wild-type HEK293 cells
T1 sequence (Q9Y6L6 1-691): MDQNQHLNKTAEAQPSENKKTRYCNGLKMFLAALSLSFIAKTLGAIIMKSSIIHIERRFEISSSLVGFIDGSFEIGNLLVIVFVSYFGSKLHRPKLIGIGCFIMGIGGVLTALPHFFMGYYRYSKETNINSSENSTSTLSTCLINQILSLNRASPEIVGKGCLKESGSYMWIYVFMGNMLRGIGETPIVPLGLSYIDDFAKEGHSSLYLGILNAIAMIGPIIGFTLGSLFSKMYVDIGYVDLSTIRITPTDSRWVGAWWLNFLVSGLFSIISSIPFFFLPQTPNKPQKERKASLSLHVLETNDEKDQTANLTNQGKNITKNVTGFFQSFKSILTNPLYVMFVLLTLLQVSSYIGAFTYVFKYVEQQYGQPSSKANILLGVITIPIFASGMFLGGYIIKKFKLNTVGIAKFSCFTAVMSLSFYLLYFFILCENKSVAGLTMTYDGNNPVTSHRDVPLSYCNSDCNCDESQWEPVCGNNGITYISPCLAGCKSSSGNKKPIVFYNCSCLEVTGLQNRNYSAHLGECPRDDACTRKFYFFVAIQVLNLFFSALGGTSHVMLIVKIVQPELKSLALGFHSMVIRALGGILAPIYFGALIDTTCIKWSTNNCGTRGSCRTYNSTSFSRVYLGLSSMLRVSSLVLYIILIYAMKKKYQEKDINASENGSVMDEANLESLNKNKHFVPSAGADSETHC
How it was run: (§1)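 HEK293 cells stably transfected with OATP1B1*1A, OATP1B3 or OATP2B1, plus wild-type cells, were seeded on poly-D-lysine plates. Culture was 48 h at 37°C in DMEM with 10% FBS, pyruvate, nonessential amino acids and GlutaMAX. Test compound was 1 µM for 2 min; rosuvastatin probe was 1 µM over 2–4 min. Cells were washed four times in ice-cold buffer and lysed in methanol with internal standard. Readouts were uptake ratio versus wild-type and glucuronide/probe ratio of ratios; mean ± SD, n=3 in one experiment.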

[2] = molecular target: T2, OATP1B3 (Homo sapiens, UniProt Q9NPD5); assay: as above; conditions: rosuvastatin 1 µM, two to four minutes
T2 sequence (Q9NPD5 1-702): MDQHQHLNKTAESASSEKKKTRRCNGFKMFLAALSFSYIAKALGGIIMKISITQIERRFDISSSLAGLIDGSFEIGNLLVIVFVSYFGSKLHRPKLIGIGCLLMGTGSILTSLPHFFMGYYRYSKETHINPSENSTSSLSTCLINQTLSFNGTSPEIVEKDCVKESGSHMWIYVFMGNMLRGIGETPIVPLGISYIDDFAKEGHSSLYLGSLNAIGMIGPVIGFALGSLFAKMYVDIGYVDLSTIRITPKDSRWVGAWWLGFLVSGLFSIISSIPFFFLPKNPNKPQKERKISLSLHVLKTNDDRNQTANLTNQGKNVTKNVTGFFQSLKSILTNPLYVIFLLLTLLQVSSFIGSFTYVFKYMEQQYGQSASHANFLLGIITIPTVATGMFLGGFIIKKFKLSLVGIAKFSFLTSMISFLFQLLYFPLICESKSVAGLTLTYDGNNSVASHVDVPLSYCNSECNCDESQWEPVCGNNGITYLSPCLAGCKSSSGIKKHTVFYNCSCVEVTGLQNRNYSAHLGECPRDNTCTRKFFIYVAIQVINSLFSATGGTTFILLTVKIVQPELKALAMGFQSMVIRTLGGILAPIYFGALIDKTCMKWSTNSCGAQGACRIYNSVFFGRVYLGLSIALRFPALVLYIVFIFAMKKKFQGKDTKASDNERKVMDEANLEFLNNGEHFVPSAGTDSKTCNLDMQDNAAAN
How it was run: as §1

[3] = molecular target: T3, OATP1B1*15 (Homo sapiens, UniProt Q9Y6L6, N130D/V174A); assay: Uptake into OATP1B1 variant-transfected vs wild-type HEK293 cells; conditions: for Uptake ratio (vs. wild‐type HEK293 cells): 2 minutes
T3 sequence (Q9Y6L6 1-691 N130D/V174A): T1 sequence (Q9Y6L6 1-691) with N130D, V174A
How it was run: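 HEK293 cells stably expressing an OATP1B1 variant, alongside wild-type HEK293, were seeded at 0.5–1.2 × 10⁵ cells/well on poly-D-lysine plates. They grew 48 h at 37°C and 5% CO₂ in DMEM with 10% FBS, 1% pyruvate, nonessential amino acids and GlutaMAX. Substrate was 1 µM (0.5 µM where footnoted) for 2 min, then four ice-cold buffer washes and methanol lysis with internal standard. Uptake ratio (transfected/wild-type) is expressed as % of OATP1B1*14 in the same experiment; n=3 determinations.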

[4] = experiment 1, substrate concentration 0.5 µM

CC(C)c1nc(N(C)S(C)(=O)=O)nc(-c2ccc(F)cc2)c1/C=C/[C@@H](O)C[C@@H](O)CC(=O)O [Rosuvastatin]
Uptake ratio (vs. wild‐type HEK293 cells) ([1]; experiment 3, substrate 1 µM, 2 minutes): 51 ± 1.4 | Uptake ratio (vs. wild‐type HEK293 cells), probe ([1]; rosuvastatin 1 µM, two to four minutes): 51.3 ± 1.4 | Uptake ratio (vs. wild‐type HEK293 cells), probe [2]: 69.8 ± 1.9 | Uptake ratio as percentage of OATP1B1*14 in the same experiment [3, 4]: 15% | Uptake ratio (vs. wild‐type HEK293 cells) [3, 4]: 2.3 ± 0.2 | Uptake ratio as percentage of OATP1B1*14 in the same experiment ([3]; experiment 2, substrate 1 µM): 13% | Uptake ratio (vs. wild‐type HEK293 cells) ([3]; experiment 2, substrate 1 µM): 5.0 ± 0.2
